Source: ChEMBL document CHEMBL4257459, “Synergistic antifungal effect of cyclized chalcone derivatives and fluconazole against Candida albicans” (2017)

Assays:
[1] = test system: Candida albicans; test: Antifungal activity against fluconazole susceptible Candida albicans 003gr by CLSI protocol based broth microdilution method; assay type: functional
Summary of the method: (§1)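 Clinical isolates and control strain subcultured at least twice on TSA, 37 °C, 48 h. MICs by CLSI M27-A3 broth microdilution; compounds dissolved in DMSO to 2000 μg mL–1 stock. Fluconazole positive control, culture, media and DMSO vehicle controls in each run. Duplicate experiments; MIC in μg mL–1.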

[2] = test system: Candida albicans; test: Antifungal activity against fluconazole susceptible Candida albicans 003gr in presence of fluconazole by CLSI protocol based broth microdilution method; assay type: functional
[3] = test system: Candida albicans; test: Antifungal activity against Candida albicans ATCC 90028 in presence of fluconazole by CLSI protocol based broth microdilution method; assay type: functional
[4] = test system: Candida albicans; test: Antifungal activity against fluconazole susceptible Candida albicans 004gr by CLSI protocol based broth microdilution method; assay type: functional; summary of the method: as §1
[5] = test system: Candida albicans; test: Inhibition of ABC efflux pumps in fluconazole resistant Candida albicans A171 assessed as reduction in energy-dependent rhodamine 6G efflux in presence of 0.1 M glucose after 25 mins by fluorescence assay relative to control
Summary of the method: (§2)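 Cells grown in TSB at 37 °C for 8 h, washed, resuspended in glucose-free PBS at 1 × 10^8 cells. De-energized 45 min with 5 mM deoxyglucose plus 5 mM dinitrophenol. […] Washed, sampled 5–25 min, then 0.1 M glucose added. Absorbance 527 nm, R6G from standard curve.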

[6] = test system: Candida albicans; test: Antifungal activity against fluconazole resistant Candida albicans 167-1 in presence of fluconazole by CLSI protocol based broth microdilution method; assay type: functional
Summary of the method: (§3)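 Checkerboard-style combination with fluconazole at a 1 : 1 ratio, over concentrations 2–4 fold below each agent's MIC alone, by CLSI broth microdilution. Fractional inhibitory concentration index calculated and interpreted as synergy (<0.5), additive (0.5–1), indifferent or antagonistic.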

[7] = test system: Candida albicans; test: Inhibition of ABC efflux pumps in fluconazole susceptible Candida albicans 002B1 assessed as reduction in energy-dependent rhodamine 6G efflux in presence of 0.1 M glucose after 25 mins […] relative to control
[8] = test system: Candida albicans; test: Antifungal activity against Candida albicans ATCC 90028 by CLSI protocol based broth microdilution method; assay type: functional; summary of the method: as §1
[9] = test system: Candida albicans; test: Inhibition of ABC efflux pumps in fluconazole susceptible Candida albicans 004gr assessed as reduction in energy-dependent rhodamine 6G efflux in presence of 0.1 M glucose after 25 mins by fluorescence assay relative to control; summary of the method: as §2
[10] = test system: Candida albicans; test: Down regulation of ERG11 gene expression in fluconazole resistant Candida albicans A171 at MIC after 2 hrs by qRT PCR analysis relative to control; assay type: functional
Summary of the method: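 Cells exposed 2 h to test agents at MIC. Total RNA isolated, cDNA synthesized, qPCR for ERG11 with ACT1 as endogenous control. Triplicate independent experiments, reported as mean ± standard deviation.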

[11] = test system: Candida albicans; test: Inhibition of ergosterol biosynthesis in fluconazole resistant Candida albicans A171 at 0.5 to 1 times MIC relative to control; assay type: functional
Summary of the method: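 Total sterols quantified by alcoholic KOH extraction in cells grown in 50 ml TSB with compounds at MIC and ½ MIC; untreated and 8 μg mL–1 fluconazole controls. Spectral scan; ergosterol content from A281.5 and A230 absorbances, dilution factor and pellet weight, correcting for 24(28) DHE.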

[12] = test system: Candida albicans; test: Antifungal activity against fluconazole susceptible Candida albicans 004gr in presence of fluconazole by CLSI protocol based broth microdilution method; assay type: functional
[13] = test system: Candida albicans; test: Inhibition of ABC efflux pumps in fluconazole susceptible Candida albicans 003gr assessed as reduction in energy-dependent rhodamine 6G efflux in presence of 0.1 M glucose after 25 mins […] relative to control
[14] = test system: Candida albicans; test: Inhibition of ABC efflux pumps in fluconazole susceptible Candida albicans 0079gr assessed as reduction in energy-dependent rhodamine 6G efflux in presence of 0.1 M glucose after 25 mins by fluorescence assay relative to control; summary of the method: as §2
[15] = test system: Candida albicans; test: Antifungal activity against fluconazole resistant Candida albicans A171 in presence of fluconazole by CLSI protocol based broth microdilution method; assay type: functional; summary of the method: as §3
[16] = test system: Candida albicans; test: Antifungal activity against fluconazole resistant Candida albicans 167-2 in presence of fluconazole by CLSI protocol based broth microdilution method; assay type: functional; summary of the method: as §3
[17] = test system: Candida albicans; test: Inhibition of ABC efflux pumps in fluconazole susceptible Candida albicans 004B1 assessed as reduction in energy-dependent rhodamine 6G efflux in presence of 0.1 M glucose after 25 mins by fluorescence assay relative to control; summary of the method: as §2
[18] = test system: Candida albicans; test: Inhibition of ABC efflux pumps in fluconazole susceptible Candida albicans 0072gr assessed as reduction in energy-dependent rhodamine 6G efflux in presence of 0.1 M glucose after 25 mins […] relative to control
[19] = test system: Candida albicans; test: Antifungal activity against fluconazole susceptible Candida albicans 0072gr by CLSI protocol based broth microdilution method; assay type: functional; summary of the method: as §1
[20] = test system: Candida albicans; test: Antifungal activity against fluconazole susceptible Candida albicans 004B1 in presence of fluconazole by CLSI protocol based broth microdilution method; assay type: functional
[21] = test system: Candida albicans; test: Antifungal activity against fluconazole resistant Candida albicans 167-2 by CLSI protocol based broth microdilution method; assay type: functional
Summary of the method: (§4)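 Broth microdilution per CLSI M27-A3 against clinical C. albicans isolates. Strains sub-cultured at least twice on Tryptone Soya Agar, 37 °C, 48 h. Compounds dissolved in DMSO at 2000 μg mL–1 stock. Fluconazole positive control, plus culture, media and vehicle controls. Run in duplicate; MIC in μg mL–1.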

[22] = test system: Candida albicans; test: Antifungal activity against fluconazole susceptible Candida albicans 002B1 by CLSI protocol based broth microdilution method; assay type: functional; summary of the method: as §1
[23] = test system: Candida albicans; test: Antifungal activity against fluconazole resistant Candida albicans 167-1 by CLSI protocol based broth microdilution method; assay type: functional; summary of the method: as §4
[24] = test system: Candida albicans; test: Antifungal activity against fluconazole susceptible Candida albicans 0079gr by CLSI protocol based broth microdilution method; assay type: functional; summary of the method: as §1
[25] = test system: Candida albicans; test: Inhibition of ABC efflux pumps in fluconazole resistant Candida albicans 167-1 assessed as reduction in energy-dependent rhodamine 6G efflux in presence of 0.1 M glucose after 25 mins […] relative to control
[26] = test system: Candida albicans; test: Inhibition of ergosterol biosynthesis in fluconazole susceptible Candida albicans ATCC 90028 at 0.5 to 1 times MIC relative to control; assay type: functional
Summary of the method: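 ATCC90028 grown in 50 ml TSB with MIC and ½ MIC of compound; untreated and 8 μg mL–1 fluconazole controls. Sterols extracted by alcoholic KOH method and spectrophotometrically scanned; ergosterol % calculated from A281.5 and A230 (E values 290 and 518) with dilution factor, per pellet weight.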

[27] = test system: Candida albicans; test: Antifungal activity against fluconazole susceptible Candida albicans 0072gr in presence of fluconazole by CLSI protocol based broth microdilution method; assay type: functional
[28] = test system: Candida albicans; test: Down regulation of ERG11 gene expression in fluconazole susceptible Candida albicans ATCC 90028 at MIC after 2 hrs by qRT PCR analysis relative to control; assay type: functional
Summary of the method: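 Cells exposed to compound at MIC for 2 h; total RNA isolated, cDNA synthesised, ERG11 measured by real-time qPCR with ACT1 as endogenous control. Triplicate independent experiments; mean ± standard deviation.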

[29] = test system: Candida albicans; test: Antifungal activity against fluconazole susceptible Candida albicans 002B1 in presence of fluconazole by CLSI protocol based broth microdilution method; assay type: functional
[30] = test system: Candida albicans; test: Antifungal activity against fluconazole resistant Candida albicans A171 by CLSI protocol based broth microdilution method; assay type: functional; summary of the method: as §4
[31] = test system: Candida albicans; test: Inhibition of ABC efflux pumps in fluconazole resistant Candida albicans 167-2 assessed as reduction in energy-dependent rhodamine 6G efflux in presence of 0.1 M glucose after 25 mins […] relative to control
[32] = test system: Candida albicans; test: Antifungal activity against fluconazole susceptible Candida albicans 0079gr in presence of fluconazole by CLSI protocol based broth microdilution method; assay type: functional
[33] = test system: Candida albicans; test: Antifungal activity against fluconazole susceptible Candida albicans 004B1 by CLSI protocol based broth microdilution method; assay type: functional; summary of the method: as §1

c1ccc(C2=NOC(c3ccc(C4CC(c5ccccc5)=NO4)cc3)C2)cc1 (stereo unspecified)
0.532 - 1.02: fractional inhibitory concentration index (FICI) [6] | fractional inhibitory concentration index (FICI) [15] | fractional inhibitory concentration index (FICI) [16]
66 - 99%: inhibition (INH) [26]
8 to 16 µg/mL: MIC [21] | MIC [23] | MIC [30]
< 20%: inhibition [5] | inhibition [7] | inhibition [9] | inhibition [13] | inhibition [14] | inhibition [17] | inhibition [18] | inhibition [25] | inhibition [31]
1.25 - 10: fold change (FC) [10]
1.5 - 13: fold change (FC) [28]
0.37 - 0.75: fractional inhibitory concentration index (FICI) [2] | fractional inhibitory concentration index (FICI) [3] | fractional inhibitory concentration index (FICI) [12] | fractional inhibitory concentration index (FICI) [20] | fractional inhibitory concentration index (FICI) [27] | fractional inhibitory concentration index (FICI) [29] | fractional inhibitory concentration index (FICI) [32]
49 - 94%: inhibition (INH) [11]
2 to 8 µg/mL: MIC [1] | MIC [4] | MIC [8] | MIC [19] | MIC [22] | MIC [24] | MIC [33]

c1ccc(-c2cc(-c3ccc(-c4cc(-c5ccccc5)n[nH]4)cc3)[nH]n2)cc1
0.531 - 2.27: fractional inhibitory concentration index (FICI) [6] | fractional inhibitory concentration index (FICI) [15] | fractional inhibitory concentration index (FICI) [16]
49 - 94%: inhibition (INH) [11]
1.5 - 13: fold change (FC) [28]
< 20%: inhibition [5] | inhibition [7] | inhibition [9] | inhibition [13] | inhibition [14] | inhibition [17] | inhibition [18] | inhibition [25] | inhibition [31]
1.25 - 10: fold change (FC) [10]
0.63 - 1.5: fractional inhibitory concentration index (FICI) [2] | fractional inhibitory concentration index (FICI) [3] | fractional inhibitory concentration index (FICI) [12] | fractional inhibitory concentration index (FICI) [20] | fractional inhibitory concentration index (FICI) [27] | fractional inhibitory concentration index (FICI) [29] | fractional inhibitory concentration index (FICI) [32]
31 to 125 µg/mL: MIC [21] | MIC [23] | MIC [30]
66 - 99%: inhibition (INH) [26]
2 to 16 µg/mL: MIC [1] | MIC [4] | MIC [8] | MIC [19] | MIC [22] | MIC [24] | MIC [33]
